Columns and labels:
MT2 = test: Cytotoxicity against human MT2 cells assessed as decrease in cell viability after 3 days […]; assay type: functional; conditions: MT2, 72 h
[1] = Permeability in human Caco2 cells; assay type: ADME, cell-based; conditions: Caco-2, read-out: permeability
[2] = Metabolic stability in human liver microsomes assessed as parent compound remaining after 10 mins; assay type: ADME, microsome; conditions: read-out: Stability
Outline: (§1)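 Compound at 3 μM was incubated with human or rat liver microsomes, and the percentage of parent compound remaining was measured after 10 min.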

[3] = Metabolic stability in rat liver microsomes assessed as parent compound remaining after 10 mins; assay type: ADME, microsome; conditions: read-out: Stability; outline: as §1
[4] = tested on: Human immunodeficiency virus 1; test: Antiviral activity against ENV pseudotyped CCR5-tropic HIV1 […] infected in human HeLa67 cells after 3 days by luciferase reporter gene assay; assay type: functional, organism-based; conditions: Human immunodeficiency virus 1, HeLa67, 72 h
Outline: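 Single-cycle infection with env-deleted, luciferase-reporter HIV-1 pseudotyped with the JRFL (CCR5) envelope, supplied by transfection; viral titers normalized by luminescence without compound. HeLa 67 cells were infected in the presence of compounds given as 3-fold serial dilutions made from 30 mM DMSO stocks.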

[5] = Half life in human liver microsomes; assay type: ADME, microsome

SMILES | CC50 (MT2) | Papp [1] | remaining at 10 min [2] | remaining at 10 min [3] | EC50 [4] | half-life [5]
COc1cnc(-n2cnc(N)n2)c2[nH]cc(C(=O)C(=O)N3CCN(C(=O)c4ccccc4)[C@H](C)C3)c12 | > 300 µM | < 1.5 ×10⁻⁶ cm/s | 95% | 99% | 0.17 nM | –
CCN(CC)CCNc1ncn(-c2ncc(OC)c3c(C(=O)C(=O)N4CCN(C(=O)c5ccccc5)CC4)c[nH]c23)n1 | > 300 µM | < 1.5 ×10⁻⁶ cm/s | 87% | 100% | 1.04 nM | –
COc1cnc(-c2cnc(N)cn2)c2[nH]cc(C(=O)C(=O)N3CCN(C(=O)c4ccccc4)CC3)c12 | 20 µM | 3.3 ×10⁻⁶ cm/s | – | – | 0.04 nM | 68 min
CNC(=O)c1ccn(-c2ncc(OC)c3c(C(=O)C(=O)N4CCN(C(=O)c5ccccc5)CC4)c[nH]c23)n1 | 166 µM | < 1.5 ×10⁻⁶ cm/s | 87% | 81% | 0.05 nM | –
COc1cnc(-n2cnc(SC)n2)c2[nH]cc(C(=O)C(=O)N3CCN(C(=O)c4ccccc4)CC3)c12 | > 300 µM | < 1.5 ×10⁻⁶ cm/s | 68% | 91% | 0.03 nM | –
COc1cnc(-c2cccc(C)n2)c2[nH]cc(C(=O)C(=O)N3CCN(C(=O)c4ccccc4)CC3)c12 | 30 µM | 13.4 ×10⁻⁶ cm/s | – | – | 0.59 nM | 12 min
CNC(=O)c1ncn(-c2ncc(OC)c3c(C(=O)C(=O)N4CCN(C(=O)c5ccccc5)CC4)c[nH]c23)n1 | > 300 µM | – | – | – | 0.1 nM | –
COc1cnc(-n2cc(C)cn2)c2[nH]cc(C(=O)C(=O)N3CCN(C(=O)c4ccccc4)CC3)c12 | 243 µM | – | – | – | – | –
COc1cnc(-c2ccsc2)c2[nH]cc(C(=O)C(=O)N3CCN(C(=O)c4ccccc4)CC3)c12 | 43 µM | 3.9 ×10⁻⁶ cm/s | – | – | 0.13 nM | 13 min
COc1cnc(-c2cscn2)c2[nH]cc(C(=O)C(=O)N3CCN(C(=O)c4ccccc4)CC3)c12 | – | 21.7 ×10⁻⁶ cm/s | – | – | 0.11 nM | 39 min
COc1cnc(-c2cnc(O)cn2)c2[nH]cc(C(=O)C(=O)N3CCN(C(=O)c4ccccc4)CC3)c12 | > 300 µM | < 1.5 ×10⁻⁶ cm/s | – | – | 0.04 nM | > 100 min
COc1cnc(-n2cnc(C(=O)N3CCN(C)CC3)n2)c2[nH]cc(C(=O)C(=O)N3CCN(C(=O)c4ccccc4)CC3)c12 | > 150 µM | – | – | – | 6.54 nM | –
COc1cnc(-n2nccc2C)c2[nH]cc(C(=O)C(=O)N3CCN(C(=O)c4ccccc4)CC3)c12 | > 300 µM | 21.6 ×10⁻⁶ cm/s | 94% | 100% | 1.43 nM | –
COc1ncn(-c2ncc(OC)c3c(C(=O)C(=O)N4CCN(C(=O)c5ccccc5)CC4)c[nH]c23)n1 | 285 µM | – | – | – | 0.13 nM | –
CCCS(=O)(=O)c1ncn(-c2ncc(OC)c3c(C(=O)C(=O)N4CCN(C(=O)c5ccccc5)CC4)c[nH]c23)n1 | 207 µM | – | – | – | 0.78 nM | –
COc1cnc(-c2ccnnc2)c2[nH]cc(C(=O)C(=O)N3CCN(C(=O)c4ccccc4)CC3)c12 | 14 µM | < 1.5 ×10⁻⁶ cm/s | – | – | 0.19 nM | 48 min
COc1cnc(-c2ccncc2)c2[nH]cc(C(=O)C(=O)N3CCN(C(=O)c4ccccc4)CC3)c12 | 6 µM | – | – | – | 0.33 nM | –
COc1cnc(-c2cnc(N)s2)c2[nH]cc(C(=O)C(=O)N3CCN(C(=O)c4ccccc4)CC3)c12 | > 250 µM | – | – | – | 0.06 nM | 26 min
COc1cnc(-c2cc[nH]n2)c2[nH]cc(C(=O)C(=O)N3CCN(C(=O)c4ccccc4)CC3)c12 | 3 µM | < 1 ×10⁻⁶ cm/s | – | – | 0.26 nM | 47 min
COc1cnc(-n2ccc(N)n2)c2[nH]cc(C(=O)C(=O)N3CCN(C(=O)c4ccccc4)[C@H](C)C3)c12 | > 300 µM | – | 92% | 91% | 0.16 nM | –
COc1cnc(-c2cncc(N)n2)c2[nH]cc(C(=O)C(=O)N3CCN(C(=O)c4ccccc4)CC3)c12 | 14 µM | 1.5 to 2.2 ×10⁻⁶ cm/s | – | – | 0.06 nM | 21 min
COc1cnc(-c2cccnn2)c2[nH]cc(C(=O)C(=O)N3CCN(C(=O)c4ccccc4)CC3)c12 | > 300 µM | 2.4 ×10⁻⁶ cm/s | – | – | 0.17 nM | 29 min
COc1cnc(-c2cncs2)c2[nH]cc(C(=O)C(=O)N3CCN(C(=O)c4ccccc4)CC3)c12 | 297 to 300 µM | 1.5 ×10⁻⁶ cm/s | – | – | 0.03 nM | 19 min
COc1cnc(-c2ccco2)c2[nH]cc(C(=O)C(=O)N3CCN(C(=O)c4ccccc4)CC3)c12 | 281 to 300 µM | 8.6 ×10⁻⁶ cm/s | – | – | 0.02 nM | 19 min
COc1cnc(-n2cnc(C)n2)c2[nH]cc(C(=O)C(=O)N3CCN(C(=O)c4ccccc4)[C@@H](C)C3)c12 | > 300 µM | – | – | 95% | 0.52 nM | –

SMILES | CC50 (MT2) | Papp [1] | remaining at 10 min [2] | remaining at 10 min [3] | EC50 [4] | half-life [5]
COc1cnc(-n2cnc(N3CCN(C)CC3)n2)c2[nH]cc(C(=O)C(=O)N3CCN(C(=O)c4ccccc4)CC3)c12 | > 300 µM | – | – | – | 0.14 nM | –
COc1cnc(-c2ncccn2)c2[nH]cc(C(=O)C(=O)N3CCN(C(=O)c4ccccc4)CC3)c12 | > 300 µM | 10.6 ×10⁻⁶ cm/s | – | – | 1.28 nM | 32 min
COc1cnc(-c2cnccn2)c2[nH]cc(C(=O)C(=O)N3CCN(C(=O)c4ccccc4)CC3)c12 | 3.46 µM | 17 ×10⁻⁶ cm/s | – | – | 0.04 nM | 19 min
CCCSc1ncn(-c2ncc(OC)c3c(C(=O)C(=O)N4CCN(C(=O)c5ccccc5)CC4)c[nH]c23)n1 | 7 µM | – | – | – | 0.015 nM | –
COc1cnc(-n2cc(C)nn2)c2[nH]cc(C(=O)C(=O)N3CCN(C(=O)c4ccccc4)CC3)c12 | > 300 µM | 16.6 ×10⁻⁶ cm/s | 94% | 84% | 0.06 nM | –
COc1cnc(-n2cncn2)c2[nH]cc(C(=O)C(=O)N3CCN(C(=O)c4ccccc4)[C@H](C)C3)c12 | > 300 µM | 21.9 ×10⁻⁶ cm/s | 95% | 95% | 0.08 nM | –
CCc1ncc(-c2ncc(OC)c3c(C(=O)C(=O)N4CCN(C(=O)c5ccccc5)CC4)c[nH]c23)s1 | 120 µM | 14.1 ×10⁻⁶ cm/s | – | – | 0.03 nM | 7 min
COc1cnc(-c2ncco2)c2[nH]cc(C(=O)C(=O)N3CCN(C(=O)c4ccccc4)CC3)c12 | 15 µM | 7.2 ×10⁻⁶ cm/s | – | – | 0.37 nM | 37 min
COc1cnc(-c2cnccn2)c2[nH]cc(C(=O)C(=O)N3CCN(C(=O)c4ccccn4)[C@@H](C)C3)c12 | 267 to 300 µM | – | – | – | 1.04 nM | –
COc1cnc(-c2ccccn2)c2[nH]cc(C(=O)C(=O)N3CCN(C(=O)c4ccccc4)CC3)c12 | 4 µM | 13.4 ×10⁻⁶ cm/s | – | – | 0.13 nM | 15 min
COc1cnc(-c2cccs2)c2[nH]cc(C(=O)C(=O)N3CCN(C(=O)c4ccccc4)CC3)c12 | 36 µM | 6.6 ×10⁻⁶ cm/s | – | – | 0.12 nM | 18 min
COc1cnc(-c2ccncn2)c2[nH]cc(C(=O)C(=O)N3CCN(C(=O)c4ccccc4)CC3)c12 | 285 to 300 µM | 37.8 ×10⁻⁶ cm/s | – | – | 0.11 nM | 15 min
COc1cnc(-c2cccnc2)c2[nH]cc(C(=O)C(=O)N3CCN(C(=O)c4ccccc4)CC3)c12 | 10 µM | < 1.5 ×10⁻⁶ cm/s | – | – | 0.09 nM | 41 min
COc1cnc(-n2cnc(C(=O)N(C)C)n2)c2[nH]cc(C(=O)C(=O)N3CCN(C(=O)c4ccccc4)CC3)c12 | > 300 µM | – | – | – | 0.1 nM | –
COc1cnc(-n2ccc(CN(C)C)n2)c2[nH]cc(C(=O)C(=O)N3CCN(C(=O)c4ccccc4)[C@H](C)C3)c12 | > 300 µM | – | – | – | 19.8 nM | –
COc1cnc(-n2ccc(-c3cccc(-c4nn[nH]n4)c3)n2)c2[nH]cc(C(=O)C(=O)N3CCN(C(=O)c4ccccc4)CC3)c12 | 128 µM | – | – | – | 0.02 nM | –
COc1cnc(-n2nccc2N)c2[nH]cc(C(=O)C(=O)N3CCN(C(=O)c4ccccc4)[C@H](C)C3)c12 | > 300 µM | – | 68% | 85% | 0.07 nM | –
COc1cnc(-c2nccs2)c2[nH]cc(C(=O)C(=O)N3CCN(C(=O)c4ccccc4)CC3)c12 | > 150 µM | < 1.5 ×10⁻⁶ cm/s | – | – | 0.02 nM | 17 min
COc1cnc(-c2ccoc2)c2[nH]cc(C(=O)C(=O)N3CCN(C(=O)c4ccccc4)CC3)c12 | 146 µM | 4.6 ×10⁻⁶ cm/s | – | – | 0.11 nM | 29 min
COc1cccc(-c2ncc(OC)c3c(C(=O)C(=O)N4CCN(C(=O)c5ccccc5)CC4)c[nH]c23)n1 | 64 µM | – | – | – | 0.91 nM | 8 min
COc1cnc(-n2ccc(-c3ccc(-c4nn[nH]n4)cc3)n2)c2[nH]cc(C(=O)C(=O)N3CCN(C(=O)c4ccccc4)CC3)c12 | > 300 µM | – | – | – | 0.03 nM | –
CNc1cnc(-c2ncc(OC)c3c(C(=O)C(=O)N4CCN(C(=O)c5ccccc5)CC4)c[nH]c23)cn1 | > 95 µM | – | – | – | 0.02 nM | 21 min
CCOc1ncc(-c2ncc(OC)c3c(C(=O)C(=O)N4CCN(C(=O)c5ccccc5)CC4)c[nH]c23)s1 | > 300 µM | – | – | – | 0.1 nM | 17 min
COc1cnc(-c2cn(C)c(=O)cn2)c2[nH]cc(C(=O)C(=O)N3CCN(C(=O)c4ccccc4)CC3)c12 | > 150 µM | – | – | – | 0.26 nM | –
COc1cnc(-c2cccc(N)n2)c2[nH]cc(C(=O)C(=O)N3CCN(C(=O)c4ccccc4)CC3)c12 | 122 µM | 6.6 ×10⁻⁶ cm/s | – | – | 0.09 nM | 13 min
